We go through 13 compounds from ChEMBL document CHEMBL5390300, “Tuning the Reactivity of Nuclear Factor Erythroid 2-Related Factor 2 (Nrf2) Activators for Optimal in Vivo Efficacy” (ACS Med Chem Lett, 2023).

Data set [1] has as its target T1, Nuclear factor erythroid 2-related factor 2 (Homo sapiens, UniProt Q16236).
T1 sequence (Q16236 whole entry): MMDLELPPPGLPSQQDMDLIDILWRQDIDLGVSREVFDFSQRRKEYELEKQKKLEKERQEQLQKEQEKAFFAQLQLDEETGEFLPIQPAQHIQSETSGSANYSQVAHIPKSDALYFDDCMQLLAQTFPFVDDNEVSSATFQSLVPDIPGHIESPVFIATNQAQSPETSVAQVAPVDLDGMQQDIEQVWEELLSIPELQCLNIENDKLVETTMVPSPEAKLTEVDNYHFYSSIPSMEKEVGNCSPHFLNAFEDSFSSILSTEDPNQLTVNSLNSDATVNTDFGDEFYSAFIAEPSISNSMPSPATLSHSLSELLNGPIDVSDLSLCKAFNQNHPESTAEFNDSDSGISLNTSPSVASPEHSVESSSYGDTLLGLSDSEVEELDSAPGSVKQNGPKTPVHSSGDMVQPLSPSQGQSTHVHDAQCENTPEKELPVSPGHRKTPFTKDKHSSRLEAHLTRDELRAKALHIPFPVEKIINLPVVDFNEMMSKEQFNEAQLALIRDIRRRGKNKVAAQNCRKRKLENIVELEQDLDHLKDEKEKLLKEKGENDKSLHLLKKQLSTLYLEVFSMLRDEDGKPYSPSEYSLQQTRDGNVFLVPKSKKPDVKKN
Put plainly: Activation of Nrf2 in human PathHunter U2OS Keap1-Nrf2 cells assessed as Nrf2 nuclear translocation by chemiluminescent assay. It counts as cell-based.

Another data set deals with THP-1. The experiment in a line: Inhibition of LPS-induced IL-23 production in IFN-gamma primed human THP-1 cells preincubated for 1 hr followed by LPS stimulation for 18 hrs by sandwich ELISA. It counts as functional, cell-based. In general terms: ELISA stands for enzyme-linked immunosorbent assay.
For data set [2], the target named is T2, Nuclear factor erythroid 2-related factor 2 (Homo sapiens) (UniProt Q16236).
T2 sequence (whole entry): T1 sequence (Q16236 whole entry)
The experiment in a line: Activation of Nrf2 in human THP-1 cells assessed as increase in cellular Nrf2 level at 0.08 to 10 uM by western blot analysis. The conditions noted are these: filed as activator, dose 0.08-10 µM. Type of data set: cell-based. Put shortly:
(§1)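 THP-1 cells were exposed to a range of compound concentrations. Cellular Nrf2 and HO-1 expression were detected by Western blot.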

For data set [3], the system named is Mus musculus. The experiment in a line: Antiinflammatory activity against MOG35-55 induced experimental autoimmune encephalomyelitis C57BL/6 mouse model assessed as reduction in clinical score at 75 mg/kg, po BID and measured for 28 days. It counts as functional. Particulars: C57BL/6, 672 h, time 28 day. In short, it runs like this: (§2)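 EAE was induced in mice by immunization with myelin oligodendrocyte glycoprotein (MOG). Compounds were dosed twice daily (BID), with DMF dosed BID as control. Clinical scores were followed over the study and reported as mean with SEM. Efficacy is expressed as % reduction in clinical score.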

The test system of data set [4] is Mus musculus. The experiment in a line: Increase in Nrf2 level in thymus of MOG35-55 induced experimental autoimmune encephalomyelitis C57BL/6 mouse model at 75 mg/kg, po measured for 8 hrs. Type of data set: functional, organism-based. In short, it runs like this:
(§3)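 After the EAE study, mouse thymus was analysed for Nrf2 levels by Western blot, following BID dosing at 60 and 90 mg/kg, or at 75 mg/kg for the DMF control. Nrf2 increase was assessed over an 8 h period.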

Data set [5] deals with T2, Nuclear factor erythroid 2-related factor 2 (Homo sapiens). Put plainly: Activation of Nrf2 in human THP-1 cells assessed as increase in HO-1 expression at 0.08 to 10 uM by western blot analysis. The conditions noted are these: filed as activator, dose 0.08-10 µM. It counts as cell-based. Put shortly: as §1
The target in data set [6] is T3, Adenosine receptor A3 (Homo sapiens) (UniProt P0DMS8).
T3 sequence (whole entry): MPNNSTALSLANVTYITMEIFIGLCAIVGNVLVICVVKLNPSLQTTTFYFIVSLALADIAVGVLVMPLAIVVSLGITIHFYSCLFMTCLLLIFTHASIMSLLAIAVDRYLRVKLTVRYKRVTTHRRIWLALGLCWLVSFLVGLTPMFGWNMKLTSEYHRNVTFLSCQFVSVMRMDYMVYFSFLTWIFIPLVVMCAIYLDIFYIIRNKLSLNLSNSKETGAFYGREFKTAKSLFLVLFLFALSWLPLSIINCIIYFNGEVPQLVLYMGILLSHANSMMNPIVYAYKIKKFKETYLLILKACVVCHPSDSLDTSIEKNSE
Put plainly: Inhibition of adenosine A3 receptor (unknown origin) at 500 uM relative to control.

Data set [7] concerns the target 5-hydroxytryptamine receptor 2B (Homo sapiens) (UniProt P41595). Put plainly: Inhibition of 5-HT2B receptor (unknown origin) at 500 uM relative to control.
Data set [8] has as its system Mus musculus. The experiment in a line: Antiinflammatory activity against MOG35-55 induced experimental autoimmune encephalomyelitis C57BL/6 mouse model assessed as reduction in clinical score at 30 mg/kg, po BID and measured for 28 days. It counts as functional. Put shortly: as §2
Data set [9] addresses Kelch-like ECH-associated protein 1 (Homo sapiens) (UniProt Q14145). Put plainly: Binding affinity to human Keap1 assessed as cysteine labeling at 30 uM incubated for 2 hrs by LC-MS/MS analysis.
Data set [10] deals with Mus musculus. The experiment in a line: Antiinflammatory activity against MOG35-55 induced experimental autoimmune encephalomyelitis C57BL/6 mouse model assessed as reduction in clinical score at 10 mg/kg, po BID and measured for 28 days. Type of data set: functional. The conditions noted are these: C57BL/6, 672 h, time 28 day. Put shortly: as §2
In data set [11] the target is T4, Voltage-gated inwardly rectifying potassium channel KCNH2 (Homo sapiens, UniProt Q12809). Put plainly: Inhibition of hERG assessed as inhibition of channel current at 200 uM by manual patch clamp analysis. It counts as toxicity. (The hERG channel carries a current that helps repolarise heart muscle cells.)
The nature of data set [12]: Mutagenicity in Salmonella typhimurium by Ames test. It counts as toxicity. The conditions noted are these: salmonella enterica subsp. enterica serovar typhimurium. Background: The Ames test uses bacterial strains that need an amino acid and regain growth without it when mutated back.
A short description of data set [13]: Metabolic stability of the compound in mouse plasma. It counts as ADME, cell-free.
For data set [14], the target named is T4, Voltage-gated inwardly rectifying potassium channel KCNH2. The experiment in a line: Inhibition of hERG assessed as inhibition of channel current at 60 uM by manual patch clamp analysis. It counts as toxicity.
For data set [15] the target is unchanged. Put plainly: Inhibition of hERG assessed as inhibition of channel current at 180 uM by manual patch clamp analysis. It counts as toxicity.
Data set [16] concerns Mus musculus. The experiment in a line: Antiinflammatory activity against MOG35-55 induced experimental autoimmune encephalomyelitis C57BL/6 mouse model assessed as reduction in clinical score at 60 mg/kg, po BID and measured for 28 days. Type of data set: functional. Particulars: C57BL/6, 672 h, time 28 day. Put shortly: as §2
Data set [17] has as its system Mus musculus. Put plainly: Increase in Nrf2 level in thymus of MOG35-55 induced experimental autoimmune encephalomyelitis C57BL/6 mouse model at 60 to 90 mg/kg, po measured for 8 hrs. It counts as functional, organism-based. The conditions noted are these: dose 60-90 mg/kg. In short, it runs like this:
as §3

One may read the pEC50 as −log10 of the EC50, conventionally taken in molar units. By pIC50 is commonly meant −log10 of the IC50, conventionally taken in molar units. The low end stands for a large IC50, the high end for a small IC50. Broadly, the inhibition in vivo is the share of the control response that was lost under treatment. By inhibition is commonly meant the percentage by which the read-out fell short of the control. Lower therefore signals a response near the control.

pEC50, pIC50: −log10 of the molar value. Structures can show the parent of a compound that is named as a salt. Calls of active or inactive are those of the source. No cut-off for these calls is given here.

T4 sequence (Q12809 whole entry): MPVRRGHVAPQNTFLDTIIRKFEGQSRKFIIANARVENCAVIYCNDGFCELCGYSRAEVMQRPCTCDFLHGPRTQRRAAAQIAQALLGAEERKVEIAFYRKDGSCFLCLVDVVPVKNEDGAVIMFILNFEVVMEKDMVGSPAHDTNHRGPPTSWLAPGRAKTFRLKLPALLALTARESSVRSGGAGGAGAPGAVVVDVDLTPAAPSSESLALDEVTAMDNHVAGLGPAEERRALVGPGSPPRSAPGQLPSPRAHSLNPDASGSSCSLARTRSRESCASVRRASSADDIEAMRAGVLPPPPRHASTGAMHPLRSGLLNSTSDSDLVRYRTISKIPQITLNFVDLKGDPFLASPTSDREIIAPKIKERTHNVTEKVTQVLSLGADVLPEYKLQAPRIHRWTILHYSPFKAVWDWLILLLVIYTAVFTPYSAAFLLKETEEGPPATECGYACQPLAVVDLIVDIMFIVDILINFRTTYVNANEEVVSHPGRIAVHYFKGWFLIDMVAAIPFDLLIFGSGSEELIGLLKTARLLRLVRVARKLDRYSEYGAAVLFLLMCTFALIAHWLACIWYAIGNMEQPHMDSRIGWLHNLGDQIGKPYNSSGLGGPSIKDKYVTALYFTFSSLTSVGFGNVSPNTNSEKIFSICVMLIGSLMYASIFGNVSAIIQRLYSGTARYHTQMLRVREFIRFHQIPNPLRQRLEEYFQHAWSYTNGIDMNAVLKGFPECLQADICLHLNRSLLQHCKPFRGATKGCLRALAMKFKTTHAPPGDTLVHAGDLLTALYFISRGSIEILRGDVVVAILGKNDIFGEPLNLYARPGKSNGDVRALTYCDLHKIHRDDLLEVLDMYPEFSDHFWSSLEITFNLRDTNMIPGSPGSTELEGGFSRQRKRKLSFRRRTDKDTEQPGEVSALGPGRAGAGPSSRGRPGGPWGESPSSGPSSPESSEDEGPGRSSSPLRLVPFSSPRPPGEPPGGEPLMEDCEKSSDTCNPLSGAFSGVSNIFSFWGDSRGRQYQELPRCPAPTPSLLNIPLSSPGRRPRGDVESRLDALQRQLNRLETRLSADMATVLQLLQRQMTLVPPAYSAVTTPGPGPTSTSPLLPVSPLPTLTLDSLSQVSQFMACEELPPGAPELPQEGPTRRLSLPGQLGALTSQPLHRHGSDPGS
Chain of 5-hydroxytryptamine receptor 2B (Homo sapiens) (P41595 whole entry): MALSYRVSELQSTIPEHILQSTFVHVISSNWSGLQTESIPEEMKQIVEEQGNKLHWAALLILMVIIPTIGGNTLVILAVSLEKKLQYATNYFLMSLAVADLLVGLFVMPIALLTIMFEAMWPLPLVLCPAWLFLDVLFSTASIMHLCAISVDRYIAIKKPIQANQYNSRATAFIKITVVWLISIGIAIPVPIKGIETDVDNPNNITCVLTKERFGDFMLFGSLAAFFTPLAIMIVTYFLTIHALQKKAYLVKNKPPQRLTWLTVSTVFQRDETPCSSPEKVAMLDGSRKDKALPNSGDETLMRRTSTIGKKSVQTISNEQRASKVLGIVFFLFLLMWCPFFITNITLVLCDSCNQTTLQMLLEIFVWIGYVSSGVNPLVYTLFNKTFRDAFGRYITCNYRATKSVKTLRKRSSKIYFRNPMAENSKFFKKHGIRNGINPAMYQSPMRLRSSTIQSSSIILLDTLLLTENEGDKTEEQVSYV
Chain of Kelch-like ECH-associated protein 1 (Homo sapiens) (Q14145 whole entry): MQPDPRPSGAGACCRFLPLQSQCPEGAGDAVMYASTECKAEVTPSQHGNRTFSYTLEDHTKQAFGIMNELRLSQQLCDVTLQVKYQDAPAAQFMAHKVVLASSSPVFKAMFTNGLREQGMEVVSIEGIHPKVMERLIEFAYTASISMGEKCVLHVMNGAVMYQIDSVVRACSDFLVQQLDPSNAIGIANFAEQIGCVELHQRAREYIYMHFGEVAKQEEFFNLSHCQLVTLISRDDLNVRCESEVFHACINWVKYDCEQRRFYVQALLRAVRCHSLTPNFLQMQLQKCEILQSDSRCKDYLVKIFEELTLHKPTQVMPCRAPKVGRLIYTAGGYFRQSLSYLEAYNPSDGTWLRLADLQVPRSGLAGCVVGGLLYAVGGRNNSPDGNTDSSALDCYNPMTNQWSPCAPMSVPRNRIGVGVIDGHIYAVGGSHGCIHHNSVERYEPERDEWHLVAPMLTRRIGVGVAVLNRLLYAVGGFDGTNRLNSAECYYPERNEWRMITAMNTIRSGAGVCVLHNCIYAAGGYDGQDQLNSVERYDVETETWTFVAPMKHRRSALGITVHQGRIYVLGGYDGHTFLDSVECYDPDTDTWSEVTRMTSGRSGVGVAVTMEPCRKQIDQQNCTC

Turning to `COC(=O)/C=C/C(=O)OC` [DIMETHYL FUMARATE], the pEC50 in data set [1] is 5.10. In the data set with THP-1, this compound gave a pIC50 of 4.97. The Activity result in data set [2] is “Dose-Dependent Effect”. Besides, the inhibition in vivo at 75 mg/kg in the data set on Mus musculus [3] turned out to be 83%. In addition, the outcome (in the data set with Mus musculus [4]; in [5]) was Active.

Turning to `Cn1ncn(/C=C/S(=O)(=O)c2ccccc2)c1=O`, the pIC50 in the data set with THP-1 was 5.67.

Take `Cc1ccc(S(=O)(=O)/C=C/n2nnn(C)c2=O)cc1`: the negative-log IC50 (pIC50) in the data set with THP-1 is 6.72. Besides, the inhibition in data set [6] stood at 82%; in data set [7], 74%. Besides, in the data set on Mus musculus [8] (time 28.0 day), the result was inactive. In addition, in data set [9], the result was Active. Also, in the data set on Mus musculus [10], the inhibition in vivo at 10 mg/kg amounted to 40%.

`COC(=O)/C=C/n1cnn(C)c1=O`: the pEC50 in data set [1] is 4.02. The compound also gave a negative-log IC50 (pIC50) in the data set on THP-1 of 4.53.

On to `COC(=O)/C=C/n1nnn(-c2cccnc2)c1=O`, for which the “inhibition (INH)” value in data set [11] is on record as “Active”. Further, the Activity result in data set [12] is listed as “Non-Toxic”. Further, the Stability result in data set [13] is given as “Unstable”.

For `COC(=O)/C=C/n1nn[nH]c1=O`, the pEC50 in data set [1] was 4.22. Further, in the data set with THP-1, the pIC50 is 4.74. In data set [14], the “inhibition (INH)” value is “Active”. For the same compound, the Activity result in data set [12] is listed as “Toxic”.

With `COC(=O)/C=C/n1nnn(C)c1=O`, in [15], the “inhibition (INH)” value is “Active”.

On to `COC(=O)/C=C/C(=O)O` [MONOMETHYL FUMARATE], for which, in [1], the pEC50 is 3.90. In addition, the pIC50 in the data set on THP-1 is 4.72.

In the data set on THP-1, `Cn1cnn(/C=C/S(=O)(=O)c2ccccc2)c1=O` showed a pIC50 of 5.46. For the same compound, the values for the inhibition in data set [6] and in data set [7] were 82% and 74%, respectively. Besides, the inhibition in vivo at 30 mg/kg with Mus musculus [8] (C57BL/6, 672 h, time 28 day) is 41%. For the same compound, the inhibition in vivo at 60 mg/kg with Mus musculus [16] is 89%. For the same compound, the result with Mus musculus [17] was Active.

Compound `Cn1nnn(/C=C/S(=O)(=O)c2ccccc2)c1=O` had a pIC50 in the data set with THP-1 of 6.52.

In the data set with THP-1, `Cc1ccc(S(=O)(=O)/C=C/n2cnn(C)c2=O)cc1` had a pIC50 of 5.68.

Take `O=c1n(/C=C/S(=O)(=O)c2ccccc2)nnn1-c1cccnc1`: the negative-log IC50 (pIC50) in the data set with THP-1 is 7.70.

The compound `Cc1ccc(S(=O)(=O)/C=C/n2ncn(C)c2=O)cc1` gave a pIC50 in the data set on THP-1 of 5.16.
